Measurements: ChEMBL document CHEMBL3779892, “Increasing the binding affinity of VEGFR-2 inhibitors by extending their hydrophobic interaction with the active site: Design, synthesis and biological evaluation of 1-substituted-4-(4-methoxybenzyl)phthalazine derivatives” (Eur J Med Chem, 2016)

How the values were obtained:
Format in all cases: functional
SR = experiment: Growth inhibition of human SR cells at 10 uM after 48 hrs by sulforhodamine B assay; conditions: read-out: GI
Summary of the method: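 NCI-60 screen. Cells were grown in RPMI 1640 with 5% FBS and 2 mM L-glutamine, plated at 5000–40,000 cells/well and held 24 h at 37 °C, 5% CO2. Single 10 µM final dose from DMSO stock, triplicate wells, 48 h. Settled cells were fixed with 80% TCA (16% final) and stained with 0.4% SRB. Dye was solubilized in 10 mM Tris and read at 515 nm. Growth was calculated against time-zero and untreated wells.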

[1] = Growth inhibition of human MOLT4 cells at 10 uM after 48 hrs by sulforhodamine B assay; conditions: MOLT-4, 48 h, read-out: GI
Summary of the method: (§1)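 Run at NCI on the 60-line panel. Cells grown in RPMI 1640 with 5% FBS and 2 mM L-glutamine, plated at 5000–40,000 cells/well by doubling time, and held 24 h at 37 °C before dosing. Drug (DMSO stock) given at a single final 10 µM in triplicate wells for 48 h. Adherent cells fixed with cold TCA (10% final), suspension cells with 16% TCA. SRB stain read at 515 nm. Percent growth from Tz, C and Ti.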

[2] = Growth inhibition of human TK10 cells at 10 uM after 48 hrs by sulforhodamine B assay; conditions: TK-10, 48 h, read-out: GI
Summary of the method: (§2)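 NCI-60 panel, adherent cells grown in RPMI 1640 with 5% FBS and 2 mM L-glutamine, plated at 5000–40,000 cells/well and preincubated 24 h at 37 °C, 5% CO2. 10 µM final compound from DMSO stock, triplicate wells, 48 h. Fixed with cold TCA (10% final, 60 min, 4 °C) and stained with 0.4% SRB. Absorbance read at 515 nm; growth calculated against time-zero and control wells.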

HT-29 = experiment: Growth inhibition of human HT-29 cells at 10 uM after 48 hrs by sulforhodamine B assay; conditions: HT-29, 48 h, read-out: GI; summary of the method: as §1
SN12C = experiment: Growth inhibition of human SN12C cells at 10 uM after 48 hrs by sulforhodamine B assay; conditions: read-out: GI; summary of the method: as §1
T47D = experiment: Growth inhibition of human T47D cells at 10 uM after 48 hrs by sulforhodamine B assay; conditions: read-out: GI; summary of the method: as §2
MDA-MB-435 = experiment: Growth inhibition of human MDA-MB-435 cells at 10 uM after 48 hrs by sulforhodamine B assay; conditions: MDA-MB-435, 48 h, read-out: GI; summary of the method: as §1
[3] = Growth inhibition of human DU145 cells at 10 uM after 48 hrs by sulforhodamine B assay; conditions: DU-145, 48 h, read-out: GI; summary of the method: as §1
[4] = Growth inhibition of human HOP92 cells at 10 uM after 48 hrs by sulforhodamine B assay; conditions: HOP-92, 48 h, read-out: GI; summary of the method: as §1
[5] = Growth inhibition of human OVCAR8 cells at 10 uM after 48 hrs by sulforhodamine B assay; conditions: OVCAR-8, 48 h, read-out: GI; summary of the method: as §1
A549 = experiment: Growth inhibition of human A549 cells at 10 uM after 48 hrs by sulforhodamine B assay; conditions: A549, 48 h, read-out: GI; summary of the method: as §1
NCI-H322M = experiment: Growth inhibition of human NCI-H322M cells at 10 uM after 48 hrs by sulforhodamine B assay; conditions: read-out: GI; summary of the method: as §1
[6] = Growth inhibition of human SF539 cells at 10 uM after 48 hrs by sulforhodamine B assay; conditions: SF-539, 48 h, read-out: GI; summary of the method: as §1
[7] = Growth inhibition of human SW620 cells at 10 uM after 48 hrs by sulforhodamine B assay; conditions: SW-620, 48 h, read-out: GI; summary of the method: as §2
ACHN = experiment: Growth inhibition of human ACHN cells at 10 uM after 48 hrs by sulforhodamine B assay; conditions: read-out: GI; summary of the method: as §1
[8] = Growth inhibition of human OVCAR3 cells at 10 uM after 48 hrs by sulforhodamine B assay; conditions: OVCAR-3, 48 h, read-out: GI; summary of the method: as §1
[9] = Growth inhibition of human UACC257 cells at 10 uM after 48 hrs by sulforhodamine B assay; conditions: UACC-257, 48 h, read-out: GI; summary of the method: as §2
MDA-MB-468 = experiment: Growth inhibition of human MDA-MB-468 cells at 10 uM after 48 hrs by sulforhodamine B assay; conditions: MDA-MB-468, 48 h, read-out: GI; summary of the method: as §1
[10] = Growth inhibition of human SF295 cells at 10 uM after 48 hrs by sulforhodamine B assay; conditions: SF-295, 48 h, read-out: GI; summary of the method: as §1
K562 = experiment: Growth inhibition of human K562 cells at 10 uM after 48 hrs by sulforhodamine B assay; conditions: K562, 48 h, read-out: GI; summary of the method: as §1
[11] = Growth inhibition of human SNB75 cells at 10 uM after 48 hrs by sulforhodamine B assay; conditions: SNB-75, 48 h, read-out: GI; summary of the method: as §1
[12] = Growth inhibition of human COLO205 cells at 10 uM after 48 hrs by sulforhodamine B assay; conditions: COLO 205, 48 h, read-out: GI; summary of the method: as §1
[13] = Growth inhibition of human NCI-ADR-RES cells at 10 uM after 48 hrs by sulforhodamine B assay; conditions: read-out: GI; summary of the method: as §1
[14] = Growth inhibition of human HCC2998 cells at 10 uM after 48 hrs by sulforhodamine B assay; conditions: HCC 2998, 48 h, read-out: GI; summary of the method: as §1
MCF7 = experiment: Growth inhibition of human MCF7 cells at 10 uM after 48 hrs by sulforhodamine B assay; conditions: MCF7, 48 h, read-out: GI; summary of the method: as §1
[15] = Growth inhibition of human HOP62 cells at 10 uM after 48 hrs by sulforhodamine B assay; conditions: HOP-62, 48 h, read-out: GI; summary of the method: as §1
U-251 = experiment: Growth inhibition of human U251 cells at 10 uM after 48 hrs by sulforhodamine B assay; conditions: U-251, 48 h, read-out: GI; summary of the method: as §2
SK-MEL-5 = experiment: Growth inhibition of human SK-MEL-5 cells at 10 uM after 48 hrs by sulforhodamine B assay; conditions: SK-MEL-5, 48 h, read-out: GI; summary of the method: as §1
SK-MEL-28 = experiment: Growth inhibition of human SK-MEL-28 cells at 10 uM after 48 hrs by sulforhodamine B assay; conditions: SK-MEL-28, 48 h, read-out: GI; summary of the method: as §1
[16] = Growth inhibition of human UACC62 cells at 10 uM after 48 hrs by sulforhodamine B assay; conditions: UACC-62, 48 h, read-out: GI; summary of the method: as §2
[17] = Growth inhibition of human LOXIMVI cells at 10 uM after 48 hrs by sulforhodamine B assay; conditions: LOX IMVI, read-out: GI; summary of the method: as §1
M14 = experiment: Growth inhibition of human M14 cells at 10 uM after 48 hrs by sulforhodamine B assay; conditions: M14, 48 h, read-out: GI; summary of the method: as §1
[18] = Growth inhibition of human SNB19 cells at 10 uM after 48 hrs by sulforhodamine B assay; conditions: SNB-19, 48 h, read-out: GI; summary of the method: as §1
[19] = Growth inhibition of human UO31 cells at 10 uM after 48 hrs by sulforhodamine B assay; conditions: UO-31, 48 h, read-out: GI; summary of the method: as §2

Structure (SMILES): COc1ccc(Cc2nnc(Nc3ccccc3)c3ccccc23)cc1
- inhibition of growth at 10 µM (SR): 30%
- inhibition of growth at 10 µM [1]: < 30%
- inhibition of growth at 10 µM [2]: < 30%
- inhibition of growth at 10 µM (HT-29): < 30%
- inhibition of growth at 10 µM (SN12C): < 30%
- inhibition of growth at 10 µM (T47D): < 30%
- inhibition of growth at 10 µM (MDA-MB-435): < 30%
- inhibition of growth at 10 µM [3]: < 30%
- inhibition of growth at 10 µM [4]: 49%
- inhibition of growth at 10 µM [5]: < 30%
- inhibition of growth at 10 µM (A549): < 30%
- inhibition of growth at 10 µM (NCI-H322M): < 30%
- inhibition of growth at 10 µM [6]: < 30%
- inhibition of growth at 10 µM [7]: < 30%
- inhibition of growth at 10 µM (ACHN): < 30%
- inhibition of growth at 10 µM [8]: < 30%
- inhibition of growth at 10 µM [9]: < 30%
- inhibition of growth at 10 µM (MDA-MB-468): < 30%
- inhibition of growth at 10 µM [10]: < 30%
- inhibition of growth at 10 µM (K562): < 30%
- inhibition of growth at 10 µM [11]: < 30%
- inhibition of growth at 10 µM [12]: < 30%
- inhibition of growth at 10 µM [13]: < 30%
- inhibition of growth at 10 µM [14]: < 30%
- inhibition of growth at 10 µM (MCF7): < 30%
- inhibition of growth at 10 µM [15]: < 30%
- inhibition of growth at 10 µM (U-251): < 30%
- inhibition of growth at 10 µM (SK-MEL-5): < 30%
- inhibition of growth at 10 µM (SK-MEL-28): < 30%
- inhibition of growth at 10 µM [16]: < 31%
- inhibition of growth at 10 µM [17]: < 30%
- inhibition of growth at 10 µM (M14): < 30%
- inhibition of growth at 10 µM [18]: < 30%
- inhibition of growth at 10 µM [19]: 38%

Structure (SMILES): COc1ccc(Cc2nnc(Nc3cccc(C(F)(F)F)c3)c3ccccc23)cc1
- inhibition of growth at 10 µM (SR): 52%
- inhibition of growth at 10 µM [1]: 60%
- inhibition of growth at 10 µM [2]: < 30%
- inhibition of growth at 10 µM (HT-29): 49%
- inhibition of growth at 10 µM (SN12C): 46%
- inhibition of growth at 10 µM (T47D): 56%
- inhibition of growth at 10 µM (MDA-MB-435): < 30%
- inhibition of growth at 10 µM [3]: < 30%
- inhibition of growth at 10 µM [4]: 63%
- inhibition of growth at 10 µM [5]: 35%
- inhibition of growth at 10 µM (A549): 57%
- inhibition of growth at 10 µM (NCI-H322M): < 30%
- inhibition of growth at 10 µM [6]: 36%
- inhibition of growth at 10 µM [7]: < 30%
- inhibition of growth at 10 µM (ACHN): 31%
- inhibition of growth at 10 µM [8]: 48%
- inhibition of growth at 10 µM [9]: < 30%
- inhibition of growth at 10 µM (MDA-MB-468): 42%
- inhibition of growth at 10 µM [10]: 38%
- inhibition of growth at 10 µM (K562): 49%
- inhibition of growth at 10 µM [11]: < 30%
- inhibition of growth at 10 µM [12]: < 30%
- inhibition of growth at 10 µM [13]: 40%
- inhibition of growth at 10 µM [14]: 31%
- inhibition of growth at 10 µM (MCF7): 35%
- inhibition of growth at 10 µM [15]: < 30%
- inhibition of growth at 10 µM (U-251): 44%
- inhibition of growth at 10 µM (SK-MEL-5): < 30%
- inhibition of growth at 10 µM (SK-MEL-28): < 30%
- inhibition of growth at 10 µM [16]: 42%
- inhibition of growth at 10 µM [17]: < 30%
- inhibition of growth at 10 µM (M14): < 30%
- inhibition of growth at 10 µM [18]: 45%
- inhibition of growth at 10 µM [19]: 66%

Structure (SMILES): COc1ccc(Cc2nnc(Nc3ccc(C#N)cc3)c3ccccc23)cc1
- inhibition of growth at 10 µM (SR): < 30%
- inhibition of growth at 10 µM [1]: < 30%
- inhibition of growth at 10 µM [2]: < 30%
- inhibition of growth at 10 µM (HT-29): < 30%
- inhibition of growth at 10 µM (SN12C): < 30%
- inhibition of growth at 10 µM (T47D): 50%
- inhibition of growth at 10 µM (MDA-MB-435): < 30%
- inhibition of growth at 10 µM [3]: < 30%
- inhibition of growth at 10 µM [4]: 36%
- inhibition of growth at 10 µM [5]: < 30%
- inhibition of growth at 10 µM (A549): < 30%
- inhibition of growth at 10 µM (NCI-H322M): < 30%
- inhibition of growth at 10 µM [6]: < 30%
- inhibition of growth at 10 µM [7]: < 30%
- inhibition of growth at 10 µM (ACHN): < 30%
- inhibition of growth at 10 µM [8]: < 30%
- inhibition of growth at 10 µM [9]: < 30%
- inhibition of growth at 10 µM (MDA-MB-468): 30%
- inhibition of growth at 10 µM [10]: < 30%
- inhibition of growth at 10 µM (K562): < 30%
- inhibition of growth at 10 µM [11]: < 30%
- inhibition of growth at 10 µM [12]: < 30%
- inhibition of growth at 10 µM [13]: < 30%
- inhibition of growth at 10 µM [14]: < 30%
- inhibition of growth at 10 µM (MCF7): < 30%
- inhibition of growth at 10 µM [15]: < 30%
- inhibition of growth at 10 µM (U-251): < 30%
- inhibition of growth at 10 µM (SK-MEL-5): < 30%
- inhibition of growth at 10 µM (SK-MEL-28): < 30%
- inhibition of growth at 10 µM [16]: < 30%
- inhibition of growth at 10 µM [17]: < 30%
- inhibition of growth at 10 µM (M14): < 30%
- inhibition of growth at 10 µM [18]: < 30%
- inhibition of growth at 10 µM [19]: 49%
